Compounds with a hit are over-represented: about 5.4% of the library has one in this group of screens.
SKKanGAS inh: S. pyogenes SKKanGAS growth inhibitors in kanamycin, primary screen, streptokinase expression inhibitor project, SKKanGAS strain, BacTiter-Glo luminescence | 300,000 compounds, 1.3% hits | 6 h | AID 1662, 2009 | inhibition, % at 7.5 µM;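 active = mean replicate score, as percent of positive control median, at least 50; inconclusive = mean below 50 but one replicate at or above 50; inactive = mean and every replicate below 50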;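 note: strain carries kanamycin resistance gene driven by streptokinase promoter and grows in 40 µg/ml kanamycin; loss of luminescence reflects streptokinase promoter inhibition or plain growth inhibition; 0% = median of DMSO wells and 100% = positive control at its reference dose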
Mdm2-MdmX inh: inhibitors of human Mdm2-MdmX association, primary screen, cell-based, luminescence, split luciferase, SaOS-2, uHTS. 330,000 compounds, 3% hits. inhibition, % at 8 µM. Protein Mdm4 (Homo sapiens) + E3 ubiquitin-protein ligase Mdm2 (Homo sapiens), …. SaOS-2 split-luciferase Mdm2/MdmX complementation;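 active = inhibition of at least 50% at 8 µM in the primary screen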
Target sequence (O15151 whole entry, looked up): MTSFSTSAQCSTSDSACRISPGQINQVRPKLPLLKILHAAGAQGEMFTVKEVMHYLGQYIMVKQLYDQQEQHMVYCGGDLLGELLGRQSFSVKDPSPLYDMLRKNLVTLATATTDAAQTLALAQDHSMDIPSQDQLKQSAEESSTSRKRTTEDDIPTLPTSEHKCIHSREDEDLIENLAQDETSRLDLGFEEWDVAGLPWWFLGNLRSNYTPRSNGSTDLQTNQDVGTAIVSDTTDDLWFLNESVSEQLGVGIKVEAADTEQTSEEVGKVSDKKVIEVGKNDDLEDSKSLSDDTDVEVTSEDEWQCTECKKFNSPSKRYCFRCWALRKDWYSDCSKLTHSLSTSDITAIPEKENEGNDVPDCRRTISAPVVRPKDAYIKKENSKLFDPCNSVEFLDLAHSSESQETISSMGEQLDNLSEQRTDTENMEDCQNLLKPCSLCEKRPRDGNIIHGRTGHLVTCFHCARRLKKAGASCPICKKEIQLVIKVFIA
Target sequence (Q00987 whole entry, looked up): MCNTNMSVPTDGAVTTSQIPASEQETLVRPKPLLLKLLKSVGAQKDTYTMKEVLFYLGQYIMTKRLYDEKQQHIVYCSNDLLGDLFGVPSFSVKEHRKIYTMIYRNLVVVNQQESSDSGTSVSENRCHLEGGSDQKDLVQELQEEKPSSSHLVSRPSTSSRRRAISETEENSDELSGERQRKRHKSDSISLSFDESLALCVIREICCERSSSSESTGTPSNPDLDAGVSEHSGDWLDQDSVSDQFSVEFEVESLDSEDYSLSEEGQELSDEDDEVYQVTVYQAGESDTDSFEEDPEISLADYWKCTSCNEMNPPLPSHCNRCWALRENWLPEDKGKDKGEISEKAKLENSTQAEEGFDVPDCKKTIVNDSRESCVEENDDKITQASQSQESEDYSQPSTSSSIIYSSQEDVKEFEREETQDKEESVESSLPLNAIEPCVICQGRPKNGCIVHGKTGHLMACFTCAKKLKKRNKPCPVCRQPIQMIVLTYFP
aSyn 5UTR inh: MLPCN primary screen, SNCA 5' untranslated region; inhibition, % (tested at 7.5 µM); 300,000 compounds, 0.82% hits; alpha-synuclein 5'UTR reporter, inhibitor activity; AID 1813, 2009; in the data active = inhibition above about 60%; inconclusive = no clear call, values can overlap the other calls;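 note: H4 neuroglioblastoma cells stably carrying SNCA 5'UTR luciferase fusion; 0% = DMSO wells and 100% = positive control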
CSC inhib: cancer stem cell viability inhibitors, primary screen, luminescence | cancer stem cell-like cells viability | inhibition, % at 7.5 µM | 300,000 compounds, 1.1% hits | AID 2717, 2010; in the data active = inhibition above about 75%; inconclusive = no clear call, values can overlap the other calls; tested in HMLE shEcad cells
T cruzi inh: inhibitors of intracellular T. cruzi growth, primary screen, luminescence, NIH3T3 host cells; 300,000 compounds, 1.4% hits; T. cruzi beta-gal in NIH3T3, 90 h; AID 1885, 2009; inhibition, % (no concentration beside the values);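 active = mean inhibition across valid replicates above about 55%, limit read from the data; inconclusive = mean below that limit but half or more replicates reach it; inactive = mean below it, under half of replicates reach it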;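 note: signal also drops with host cell toxicity which is not excluded here; 0% = plate median of DMSO wells and 100% = zero luminescence signal; higher percent means less beta-gal luminescence so fewer parasites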
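Assay system: NIH/3T3 fibroblasts plus reporter T. cruzi. Amount: NIH/3T3 cells, 5,000 per well. Buffer or medium: DMEM, 2% fetal bovine serum. Doses: compound pinned at 50 nL/well, DMSO. Schedule: ≥90 h infection period, 3 h prior cell attachment. Signal: luminescent β-galactosidase signal after 60 min lysis. Read-out: parasite load inhibition, %.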
Mdm2 MdmX conf: Mdm2-MdmX complex disruptors, retested hits, confirmation, luminescence, single concentration; inhibition, % at 8 µM; shares compounds with Mdm2-MdmX inh; Mdm2-MdmX binding, luminescent assay; 10,000 compounds, 55% hits; in the data active = inhibition above about 40%
FLuc counter: full-length luciferase signal inhibition, confirmation, counter-screen for Mdm2/MdmX interaction inhibitor project, cell-based, single concentration, SaOS-2; shares compounds with Mdm2-MdmX inh; SaOS-2 full-length luciferase counterscreen, luminescence; inhibition, % at 8 µM; 6,200 compounds, 77% hits;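 active = mean inhibition at 8 µM reaching about 37%, which flags the compound as non-specific, limit read from the data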;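 note: p53-null SaOS-2 cells with luciferase driven by a doxycycline-inducible promoter; compound on cells about two nights before reading with doxycycline added after day one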
Active calls of the source: *.

Results for CCOC(=O)c1[nH]c(C=O)c(C(=O)OCC)c1C ?
SKKanGAS inh: 1; Mdm2-MdmX inh: 65*; aSyn 5UTR inh: 2; CSC inhib: -2; T cruzi inh: 0; Mdm2 MdmX conf: 59*; FLuc counter: 71*

Results for Cc1ccnc(NC(=O)c2ccccc2NC(=O)c2ccc(Cl)cc2Cl)c1 ?
SKKanGAS inh: 5; Mdm2-MdmX inh: 64*; aSyn 5UTR inh: 69*; CSC inhib: 61; T cruzi inh: -22; Mdm2 MdmX conf: 57*; FLuc counter: 66*

Results for Cc1ccc(-c2nn(-c3ccccc3)cc2CSC(=N)N)cc1 ?
SKKanGAS inh: 8; Mdm2-MdmX inh: 52*; aSyn 5UTR inh: 119*; CSC inhib: 34; T cruzi inh: 12; Mdm2 MdmX conf: 6

What do the screens show for `c1ccc(-c2cccc(-c3ccccn3)n2)nc1`?
SKKanGAS inh: -1; Mdm2-MdmX inh: 66*; aSyn 5UTR inh: 77*; CSC inhib: 107*; T cruzi inh: 52; Mdm2 MdmX conf: 79*; FLuc counter: 18

What do the screens show for `O=C(c1ccc(S(=O)(=O)Nc2ccccc2)cc1)N1CCC1`?
SKKanGAS inh: -11; Mdm2-MdmX inh: 10; aSyn 5UTR inh: 9; CSC inhib: -8; T cruzi inh: -9

How did Cc1ccc(C(=O)Nc2ccc3c(c2)CCC3)o1 do in these assays?
SKKanGAS inh: 3; Mdm2-MdmX inh: -131; aSyn 5UTR inh: -134; CSC inhib: 11; T cruzi inh: 7

How did O=C(Nc1cccc(S(=O)(=O)c2cccc(NC(=O)C3CC3)c2)c1)C1CC1 do in these assays?
SKKanGAS inh: -2; Mdm2-MdmX inh: 26; aSyn 5UTR inh: 17; CSC inhib: 3; T cruzi inh: -4

What do the screens show for `COc1cc2c(cc1NC(=O)COC(=O)CNS(=O)(=O)c1ccc(C)cc1)oc1ccccc12`?
SKKanGAS inh: 2; Mdm2-MdmX inh: -34; aSyn 5UTR inh: 4; CSC inhib: 2; T cruzi inh: -12

What do the screens show for `O=C(Cc1nnc(NC(=O)Nc2ccccc2)s1)Nc1ccccc1`?
SKKanGAS inh: -11; Mdm2-MdmX inh: 10; aSyn 5UTR inh: -2; CSC inhib: -8; T cruzi inh: 4

How did COc1ccc(-c2oc3ccccc3c2C#Cc2cncn2C)cc1 do in these assays?
Mdm2-MdmX inh: 72*; CSC inhib: 103*; Mdm2 MdmX conf: 61*; FLuc counter: 44*

Results for COc1ccc(CCNC(=O)/C(C#N)=C2\N=C(NC(=O)c3ccco3)c3ccccc32)cc1 ?
SKKanGAS inh: 5; Mdm2-MdmX inh: 52*; aSyn 5UTR inh: -17; CSC inhib: 8; T cruzi inh: -2; Mdm2 MdmX conf: -13

Results for CCCN(CCC)C(=O)CSc1nc2n[nH]c(C)c2c(=N)n1-c1ccc(OCC)cc1 ?
SKKanGAS inh: 33; Mdm2-MdmX inh: 33; CSC inhib: -17

How did O=C(c1ccncc1)c1ccc(NS(=O)(=O)c2ccc(Br)s2)cc1 do in these assays?
SKKanGAS inh: 13; Mdm2-MdmX inh: -34; aSyn 5UTR inh: 10; CSC inhib: 5; T cruzi inh: -10

What do the screens show for `Cc1ccc(C(=O)c2coc3c2C(=O)C(=O)c2ccccc2-3)cc1`?
SKKanGAS inh: 9; Mdm2-MdmX inh: -72; aSyn 5UTR inh: -90; CSC inhib: 71; T cruzi inh: 2

How did CC[C@]1(c2ccccc2OC)ON(c2ccccc2C(F)(F)F)C1=O do in these assays?
Mdm2-MdmX inh: 90*; CSC inhib: 59; Mdm2 MdmX conf: 84*; FLuc counter: 35

What do the screens show for `O=S(=O)(c1ccc2c(c1)C(=NO)c1cc(S(=O)(=O)N3CCCCC3)ccc1-2)N1CCCCC1`?
SKKanGAS inh: 9; Mdm2-MdmX inh: 95*; aSyn 5UTR inh: 96*; CSC inhib: 122*; T cruzi inh: 77*; Mdm2 MdmX conf: 99*; FLuc counter: 2

How did C=CCn1c(=O)c(C(=O)NCCNCC)c(O)c2ccccc21 do in these assays?
SKKanGAS inh: -8; Mdm2-MdmX inh: 18; aSyn 5UTR inh: -6; CSC inhib: -2; T cruzi inh: -13

What do the screens show for `COc1cc(CNC(C)(C)CO)cc(Br)c1OCc1ccccc1`?
SKKanGAS inh: 1; Mdm2-MdmX inh: -4; aSyn 5UTR inh: -4; CSC inhib: 36; T cruzi inh: 1

Results for COc1cc(OC)c(NC(=O)c2ccccc2F)cc1Cl ?
SKKanGAS inh: -12; Mdm2-MdmX inh: -1; aSyn 5UTR inh: -122; CSC inhib: -10; T cruzi inh: 9

Results for O=S(=O)(Nc1nc2c(s1)CCCC2)c1ccc2ccccc2c1 ?
SKKanGAS inh: 11; Mdm2-MdmX inh: 0; aSyn 5UTR inh: 9; CSC inhib: -4; T cruzi inh: -18

Results for Cc1nn2c(NCc3ccccn3)c3c(nc2c1-c1ccccc1)CCC3 ?
SKKanGAS inh: 42; Mdm2-MdmX inh: 53*; aSyn 5UTR inh: 5; CSC inhib: 31; T cruzi inh: 13; Mdm2 MdmX conf: 33; FLuc counter: 7

What do the screens show for `CC(C)(C)C(=O)Nc1nc(=S)ss1`?
SKKanGAS inh: 14; Mdm2-MdmX inh: 15; aSyn 5UTR inh: 3; CSC inhib: 17; T cruzi inh: 3

How did Cc1nnc(Cn2cnc3c2c(=O)n(C)c(=O)n3C)o1 do in these assays?
SKKanGAS inh: -3; Mdm2-MdmX inh: 22; aSyn 5UTR inh: 39; CSC inhib: -13; T cruzi inh: -4

How did CCOC(=O)[C@@H]1[C@H]2COc3ccccc3[C@H]2N2C(=O)N(c3ccc(Br)cc3)C(=O)[C@]12C do in these assays?
Mdm2-MdmX inh: 6; CSC inhib: -11

How did CCCN1C(=O)c2ccccc2NC1c1ccc(OC)cc1O (stereo not given) do in these assays?
SKKanGAS inh: 0; Mdm2-MdmX inh: 64*; aSyn 5UTR inh: -49; CSC inhib: 41; T cruzi inh: -13; Mdm2 MdmX conf: 54*; FLuc counter: 72*

How did C#CCn1c(S(=O)(=O)Cc2ccccc2Cl)nc(-c2ccccc2)c1-c1ccccc1 do in these assays?
SKKanGAS inh: 2; Mdm2-MdmX inh: 73*; aSyn 5UTR inh: 15; CSC inhib: 14; T cruzi inh: 4; Mdm2 MdmX conf: 47*; FLuc counter: 84*
